Assay outcomes from PubChem.
This is a sample that favours compounds with a hit; in the whole collection about 4.7% have one here.
SKN-1 inh – blocks SKN-1 activity in C. elegans; C. elegans VP596 Pgst-4::GFP/RFP ratio, acrylamide-induced, 24 h; inhibition, % at 21.8 µM; hit rate 0.49% among 360,000; AID 624304;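 active = interference check ratio from 0.5 to 1.5 plus GFP to RFP signal ratio inhibition reaching or exceeding a fixed threshold, cut at about 30% in these data, passing the limit was not always enough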
ADAM10 inh – inhibits human ADAM10. inhibition, % at 7 µM. hit rate 0.62% among 370,000. recombinant ADAM10, EDANS/DABCYL FRET peptide cleavage, 3 h. AID 720582;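 active = inhibition above a per-campaign cutoff equal to the mean of compounds falling between control-based bounds plus 3 SD, cut at about 20% in these data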;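 also: 0% = DMSO wells while the 100% control is not disclosed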
ADAM17 inh – inhibits human ADAM17; hit rate 0.83% among 370,000; inhibition, % at 6.95 µM; P78536; recombinant ADAM17, EDANS/DABCYL FRET peptide cleavage;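 active = inhibition above the mean of compounds lying between control limits plus 3 SD, set per campaign, cut at about 8.5% in these data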;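 also: 0% = DMSO-only wells as the low control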
Target sequence (P78536 215-824 limits assumed): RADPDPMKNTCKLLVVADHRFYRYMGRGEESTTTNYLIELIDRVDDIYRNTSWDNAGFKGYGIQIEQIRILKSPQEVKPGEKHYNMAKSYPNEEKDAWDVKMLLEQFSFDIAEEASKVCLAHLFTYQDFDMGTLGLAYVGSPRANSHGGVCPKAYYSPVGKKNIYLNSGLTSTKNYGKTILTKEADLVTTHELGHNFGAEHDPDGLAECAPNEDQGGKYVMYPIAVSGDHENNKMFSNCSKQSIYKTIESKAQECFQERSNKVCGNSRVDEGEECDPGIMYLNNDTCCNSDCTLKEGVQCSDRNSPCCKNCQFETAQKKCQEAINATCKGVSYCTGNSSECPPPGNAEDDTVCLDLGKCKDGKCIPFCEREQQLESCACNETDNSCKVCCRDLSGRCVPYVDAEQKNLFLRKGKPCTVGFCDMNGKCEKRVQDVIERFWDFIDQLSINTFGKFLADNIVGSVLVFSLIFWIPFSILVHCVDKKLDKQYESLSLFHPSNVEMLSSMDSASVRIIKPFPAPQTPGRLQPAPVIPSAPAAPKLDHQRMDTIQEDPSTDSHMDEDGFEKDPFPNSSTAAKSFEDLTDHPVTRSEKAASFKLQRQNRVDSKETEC
MPTP inh – inhibitors of mitochondrial permeability transition pore; isolated mouse mitochondria, Ca2+ swelling absorbance, 30 min; inhibition, % at 10 µM; hit rate 1.4% among 360,000; AID 602449;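 active = inhibition of 50% or more, scaled per plate between neutral and stimulator controls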;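 also: 0% = DMSO wells given calcium and 100% = 1 mM EGTA wells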
GRIN3A LBD mod – modulators (binders) of human NR3A ligand-binding domain. NR3A LBD differential scanning fluorimetry, Tm shift; 0% = protein alone, 100% = glycine-bound protein. Tm shift relative to glycine control, % at 25 µM. hit rate 2.5% among 340,000. AID 1259313;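 active = melting temperature shift of at least 10% of the positive control shift, at one fixed dose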
MT1-MMP act inh – blocks activation of human MT1-MMP. P50281. HT1080 RFP-PRO-GFP cells, GFP/RFP ratio fluorescence, overnight; percent of plate control window, DMSO zero. GFP/RFP ratio change, % at 20 µM. hit rate 0.061% among 360,000;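 active = GFP/RFP ratio change of at least 30% with cell ATP level not reduced by more than half and red fluorescence within 50% of control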
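Test system: HT1080 RFP-PRO-GFP cells; Benchmarks: DMSO and RFP-L50D-GFP cell wells; Timing: cells overnight before dosing, compound overnight, 37 °C, 5% CO2; Compound: one 20 µM compound dose with 1% DMSO; Read-out: GFP/RFP fluorescence ratio.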
ADAM10 ctr – inhibits human ADAM10 in ADAM17 exosite counter-screen | inhibition, % at 6.95 µM | AID 743256 | recombinant ADAM10, EDANS/DABCYL FRET peptide cleavage, 3 h | shares compounds with ADAM17 inh | hit rate 47% among 2,900;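 active = mean inhibition over the triplicate runs exceeds the activity threshold set in the earlier primary screen, cut at about 20% in these data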;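 also: 0% = DMSO wells and 100% = marimastat wells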
ADAM17 confirm – confirmation of inhibitors of human ADAM17; hit rate 65% among 2,900; recombinant ADAM17, EDANS/DABCYL QFRET peptide cleavage; inhibition, % at 6.95 µM; shares compounds with ADAM17 inh;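 active = mean inhibition across replicates above the hit cutoff set in the primary screen, cut at about 8.5% in these data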;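 also: 0% = DMSO wells and 100% = marimastat wells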
Numbers without * were called inactive; i = inactive; nt = not tested or not shown.

SMILES | SKN-1 inh | ADAM10 inh | ADAM17 inh | MPTP inh | GRIN3A LBD mod | MT1-MMP act inh | ADAM10 ctr | ADAM17 confirm
COc1ccc(OC)c(S(=O)(=O)Nc2ccc(C(=O)Nc3cc(C)on3)cc2)c1 | nt | -0.3 | 0.5 | nt | nt | nt | nt | nt
Cc1c(C(=O)NC(=S)Nc2ccc(NC(=O)c3cccs3)cc2)cccc1[N+](=O)[O-] | -12.8 | 18.4 | 12.5* | -0.4 | 10.7* | 1.5 | 28.6* | 19.6*
COc1ccccc1N(Cc1ccccc1)S(=O)(=O)c1cccc(C(=O)Nc2cc(C)ccn2)c1 | -5.6 | 17.3 | 9.0* | 1.1 | -8.4 | -3.2 | 12.6 | 7.6
O=C(N/N=C/c1ccccc1)c1ccc(N2CCOCC2)c([N+](=O)[O-])c1 | -3.7 | 3.5 | 3.4 | -0.3 | -2.4 | 1.2 | nt | nt
O=C(CN1C(=O)NC2(CCCCCCC2)C1=O)NCc1ccc(Cl)cc1 | 7.0 | 0.9 | 11.3* | -1.5 | 3.2 | 1.5 | 3.1 | 0.1
CN(C(=O)CSc1nnc(-c2cccnc2)n1-c1ccccc1F)C1CCS(=O)(=O)C1 (configuration not stated) | -6.5 | -2.3 | -0.7 | -0.3 | -0.8 | 1.2 | nt | nt
CS(=O)(=O)c1cccc(C(=O)Nc2cccc(-c3nc4ccccc4[nH]3)c2)c1 | -7.6 | 7.2 | 0.0 | -0.6 | 8.8 | 1.7 | nt | nt
CCCNc1ncnc2onc(C)c12 | 11.5 | 5.4 | 9.8* | 0.1 | -1.9 | 1.6 | 10.7 | 8.6
CCN(CC)S(=O)(=O)c1ccc(N=Nc2c(C)[nH]n(C(N)=S)c2=O)cc1 | 1.5 | 9.2 | 12.0* | 1.3 | -1.8 | 12.2 | 8.2 | 2.7
CC(C)C(Cl)=NOC(=O)Nc1ccc(F)cc1 | 5.3 | 0.1 | -1.8 | -0.3 | 0.3 | 8.7 | nt | nt
CCC(c1nc2ccccc2[nH]1)n1c(-c2ccc3cc[nH]c3c2)nc2ccccc21 (configuration not stated) | nt | -311.1 | -73.4 | nt | nt | nt | nt | nt
CC(=O)c1ccc(NC(=O)CN2CCC(NC(=O)c3ccccc3C)CC2)cc1 | -12.1 | 0.0 | 1.5 | -1.4 | nt | 0.5 | nt | nt
CC1(Cc2ccc(F)cc2)C(=O)Nc2ccc(S(=O)(=O)NC3CCCCC3)cc21 (configuration not stated) | 17.8 | 5.0 | 9.1* | -1.4 | nt | -5.5 | -1.7 | 4.4
CC(C)Cc1cc(C(=O)N2CCC(N3CCC(C(=O)NC4CC4)CC3)CC2)n[nH]1 | 14.1 | -6.8 | -5.0 | 0.2 | -2.9 | -2.4 | nt | nt
CN(Cc1ccccc1)C(=O)CN1C(=O)NC2(CCCCCCC2)C1=O | -1.5 | 4.8 | 8.8* | 0.4 | 1.0 | 9.7 | 7.4 | 7.6
O=C1[C@@H]2[C@H](Cc3ccc(O)cc3)N[C@]3(C(=O)Nc4ccccc43)[C@@H]2C(=O)N1c1ccc(F)cc1 | 30.6 | -3.7 | 2.4 | -1.0 | nt | -5.1 | nt | nt
Cc1ccc2nc(-c3ccc(NC(=O)COC(=O)c4ccc(=O)[nH]c4)cc3)sc2c1 | 1.7 | i | -182.4 | 1.8 | 4.2 | 0.3 | nt | nt
O=S(=O)(c1cccc(-c2nnc(SCc3ccc(Cl)cc3)o2)c1)N1CCCCC1 | -23.2 | -6.9 | -3.2 | -1.2 | 1.5 | -0.9 | nt | nt
O=C(CC(=O)Nc1cccc(Cl)c1)N/N=C\c1ccccc1 | -17.5 | 2.4 | -1.7 | 11.8 | -10.7 | 3.3 | nt | nt
O=C(Oc1ccccc1-c1nnco1)c1ccc(Cl)cc1 | 8.9 | 6.9 | 9.7* | -5.2 | -1.8 | 3.7 | 3.6 | 5.7
CCc1noc(C)c1C(=O)OC(C)C(=O)Nc1ccc2c(c1)OCO2 (configuration not stated) | -14.0 | -11.5 | 8.8* | -1.2 | -0.1 | 3.2 | 14.7 | 12.8*
CCN(CC)c1ccc(NC(=O)c2cc3c(OC)cccc3[nH]2)cc1 | 3.2 | 18.1 | 16.9* | 0.9 | -2.3 | 6.2 | 6.5 | 8.2
COC(=O)c1c(-c2ccc(F)cc2)csc1NC(=O)c1ccco1 | 12.3 | -26.8 | -9.6 | -1.3 | -18.7 | -2.2 | nt | nt
